According to ChEMBL document CHEMBL3120077, “Synthesis, structure-activity relationship of iodinated-4-aryloxymethyl-coumarins as potential anti-cancer and anti-mycobacterial agents” (Eur J Med Chem, 2014):
In brackets after ≈: the same amount, converted by molar mass.

Legend:
Type in all cases: functional
[1] = test system: Mycobacterium tuberculosis; assay: Antimicrobial activity against Mycobacterium tuberculosis
In short: (§1)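 M. tuberculosis H37Rv was tested in Middlebrook 7H9 broth in a microplate Alamar Blue assay. Compounds were serially diluted on the plate to final concentrations of 100–0.2 µg/mL. Sealed plates were incubated at 37 °C for 5 days. A fresh 1:1 mix of Alamar Blue and 10% Tween 80 was then added, followed by 24 h more incubation. Blue wells were scored as no growth, pink as growth.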

Mycolicibacterium phlei = assay: Antimicrobial activity against Mycobacterium phlei after 5 days by microplate Alamar Blue assay; details: 120 h
In short: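 Microplate Alamar Blue assay (MABA) in Middlebrook 7H9 broth, compounds serially diluted on plate to final 100–0.2 µg/mL. Plates sealed and incubated 37 °C for 5 days, then 1:1 Alamar Blue/10% Tween 80 added and incubated 24 h more. Blue scored as no growth, pink as growth.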

[2] = test system: Mycobacterium tuberculosis; assay: Antimicrobial activity against Mycobacterium tuberculosis H37Rv after 5 days by microplate Alamar Blue assay; details: 120 h; in short: as §1
A549 = assay: Cytotoxicity against human A549 cells after 24 hrs by MTT assay
In short: (§2)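 Cells seeded at 2×10^4/well, incubated overnight, then exposed 24 h to test concentrations. MTT (5 mg/mL stock) added, 3 h at 37 °C; formazan dissolved in DMSO, absorbance 570 nm. Percent viability inhibition relative to untreated control; IC50 from linear regression of the dose-response line.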

[3] = Cytotoxicity against human MDA-MB cells after 24 hrs by MTT assay; in short: as §2
[4] = test system: Mycobacterium tuberculosis; assay: Antimicrobial activity against Mycobacterium tuberculosis ATCC 27294 by microplate Alamar Blue assay; in short: as §1

Row | SMILES | MIC [1] | MIC (Mycolicibacterium phlei) | MIC [2] | MIC (A549) | MIC [3] | MIC [4]
1 | Cc1cc(=O)oc2cc(OCc3cn(Cc4cc(=O)oc5ccc6ccccc6c45)nn3)ccc12 | 6.25 µg/mL (≈ 13.4 µM) | – | – | – | – | –
2 | Cc1cc(=O)oc2cc(OCc3cn(Cc4cc(=O)oc5cc(Cl)ccc45)nn3)ccc12 | 6.25 µg/mL (≈ 13.9 µM) | – | – | – | – | –
3 | O=c1cc(COc2cccc(I)c2)c2cc(Br)ccc2o1 | – | 6.25 µg/mL (≈ 13.7 µM) | 12.5 µg/mL (≈ 27.3 µM) | 6.25 µg/mL (≈ 13.7 µM) | 6.25 µg/mL (≈ 13.7 µM) | –
4 | Cc1ccc2oc(=O)cc(COc3ccc(I)cc3)c2c1 | – | 12.5 µg/mL (≈ 31.9 µM) | 12.5 µg/mL (≈ 31.9 µM) | 12.5 µg/mL (≈ 31.9 µM) | 12.5 µg/mL (≈ 31.9 µM) | –
5 | Cc1ccc2c(COc3ccc(I)cc3)cc(=O)oc2c1 | – | 12.5 µg/mL (≈ 31.9 µM) | 25 µg/mL (≈ 63.7 µM) | 12.5 µg/mL (≈ 31.9 µM) | 12.5 µg/mL (≈ 31.9 µM) | –
6 | Cc1ccc2c(COc3ccc(I)cc3)cc(=O)oc2c1C | – | 12.5 µg/mL (≈ 30.8 µM) | 12.5 µg/mL (≈ 30.8 µM) | 12.5 µg/mL (≈ 30.8 µM) | 12.5 µg/mL (≈ 30.8 µM) | –
7 | COc1ccc2oc(=O)cc(COc3ccc(I)cc3)c2c1 | – | 12.5 µg/mL (≈ 30.6 µM) | 25 µg/mL (≈ 61.2 µM) | 6.25 µg/mL (≈ 15.3 µM) | 25 µg/mL (≈ 61.2 µM) | –
8 | COc1ccc2c(COc3ccc(I)cc3)cc(=O)oc2c1 | – | 12.5 µg/mL (≈ 30.6 µM) | 25 µg/mL (≈ 61.2 µM) | 6.25 µg/mL (≈ 15.3 µM) | 25 µg/mL (≈ 61.2 µM) | –
9 | O=c1cc(COc2ccc(I)cc2)c2c(ccc3ccccc32)o1 | – | 25 µg/mL (≈ 58.4 µM) | 25 µg/mL (≈ 58.4 µM) | 6.25 µg/mL (≈ 14.6 µM) | 25 µg/mL (≈ 58.4 µM) | –
10 | O=c1cc(COc2ccc(I)cc2)c2ccc3ccccc3c2o1 | – | 25 µg/mL (≈ 58.4 µM) | 25 µg/mL (≈ 58.4 µM) | 6.25 µg/mL (≈ 14.6 µM) | 25 µg/mL (≈ 58.4 µM) | –
11 | O=c1cc(COc2ccc(I)cc2)c2cc(Cl)ccc2o1 | – | 3.12 µg/mL (≈ 7.57 µM) | 1.56 µg/mL (≈ 3.78 µM) | 3.12 µg/mL (≈ 7.57 µM) | 1.56 µg/mL (≈ 3.78 µM) | –
12 | O=c1cc(COc2ccc(I)cc2)c2ccc(Cl)cc2o1 | – | 3.12 µg/mL (≈ 7.57 µM) | 1.56 µg/mL (≈ 3.78 µM) | 3.12 µg/mL (≈ 7.57 µM) | 1.56 µg/mL (≈ 3.78 µM) | –
13 | O=c1cc(COc2ccc(I)cc2)c2cc(Br)ccc2o1 | – | 6.25 µg/mL (≈ 13.7 µM) | 6.25 µg/mL (≈ 13.7 µM) | 3.12 µg/mL (≈ 6.84 µM) | 3.12 µg/mL (≈ 6.84 µM) | –
14 | O=C(N/N=C/c1cccc(O)c1)c1cc2ccccc2oc1=O | 50 µg/mL (≈ 162 µM) | – | – | – | – | –
15 | Cc1cc(=O)oc2cc(OCc3cn(Cc4cc(=O)oc5ccc(Cl)cc45)nn3)ccc12 | 6.25 µg/mL (≈ 13.9 µM) | – | – | – | – | –
16 | Cc1ccc2oc(=O)cc(COc3ccccc3I)c2c1 | – | > 100 µg/mL | 12.5 µg/mL (≈ 31.9 µM) | 50 µg/mL (≈ 127 µM) | 12.5 µg/mL (≈ 31.9 µM) | –
17 | Cc1ccc2c(COc3ccccc3I)cc(=O)oc2c1 | – | > 100 µg/mL | 12.5 µg/mL (≈ 31.9 µM) | 50 µg/mL (≈ 127 µM) | 12.5 µg/mL (≈ 31.9 µM) | –
18 | Cc1ccc2c(COc3ccccc3I)cc(=O)oc2c1C | – | 50 µg/mL (≈ 123 µM) | 25 µg/mL (≈ 61.5 µM) | 50 µg/mL (≈ 123 µM) | 25 µg/mL (≈ 61.5 µM) | –
19 | COc1ccc2oc(=O)cc(COc3ccccc3I)c2c1 | – | 50 µg/mL (≈ 122 µM) | 12.5 µg/mL (≈ 30.6 µM) | 25 µg/mL (≈ 61.2 µM) | 25 µg/mL (≈ 61.2 µM) | –

Row | SMILES | MIC [1] | MIC (Mycolicibacterium phlei) | MIC [2] | MIC (A549) | MIC [3] | MIC [4]
20 | COc1ccc2c(COc3ccccc3I)cc(=O)oc2c1 | – | 50 µg/mL (≈ 122 µM) | 12.5 µg/mL (≈ 30.6 µM) | 25 µg/mL (≈ 61.2 µM) | 25 µg/mL (≈ 61.2 µM) | –
21 | O=c1cc(COc2ccccc2I)c2c(ccc3ccccc32)o1 | – | 50 µg/mL (≈ 117 µM) | 50 µg/mL (≈ 117 µM) | 25 µg/mL (≈ 58.4 µM) | 25 µg/mL (≈ 58.4 µM) | –
22 | O=c1cc(COc2ccccc2I)c2ccc3ccccc3c2o1 | – | 50 µg/mL (≈ 117 µM) | 50 µg/mL (≈ 117 µM) | 25 µg/mL (≈ 58.4 µM) | 25 µg/mL (≈ 58.4 µM) | –
23 | O=c1cc(COc2ccccc2I)c2cc(Cl)ccc2o1 | – | 25 µg/mL (≈ 60.6 µM) | 6.25 µg/mL (≈ 15.1 µM) | 12.5 µg/mL (≈ 30.3 µM) | 12.5 µg/mL (≈ 30.3 µM) | –
24 | O=c1cc(COc2ccccc2I)c2ccc(Cl)cc2o1 | – | 25 µg/mL (≈ 60.6 µM) | 6.25 µg/mL (≈ 15.1 µM) | 12.5 µg/mL (≈ 30.3 µM) | 12.5 µg/mL (≈ 30.3 µM) | –
25 | O=c1cc(COc2ccccc2I)c2cc(Br)ccc2o1 | – | 50 µg/mL (≈ 109 µM) | 6.25 µg/mL (≈ 13.7 µM) | 12.5 µg/mL (≈ 27.3 µM) | 12.5 µg/mL (≈ 27.3 µM) | –
26 | Cc1ccc2oc(=O)cc(COc3cccc(I)c3)c2c1 | – | 12.5 µg/mL (≈ 31.9 µM) | 25 µg/mL (≈ 63.7 µM) | 25 µg/mL (≈ 63.7 µM) | 25 µg/mL (≈ 63.7 µM) | –
27 | Cc1ccc2c(COc3cccc(I)c3)cc(=O)oc2c1 | – | 12.5 µg/mL (≈ 31.9 µM) | 25 µg/mL (≈ 63.7 µM) | 25 µg/mL (≈ 63.7 µM) | 25 µg/mL (≈ 63.7 µM) | –
28 | Cc1ccc2c(COc3cccc(I)c3)cc(=O)oc2c1C | – | 25 µg/mL (≈ 61.5 µM) | 25 µg/mL (≈ 61.5 µM) | 25 µg/mL (≈ 61.5 µM) | 25 µg/mL (≈ 61.5 µM) | –
29 | COc1ccc2oc(=O)cc(COc3cccc(I)c3)c2c1 | – | 50 µg/mL (≈ 122 µM) | 25 µg/mL (≈ 61.2 µM) | 12.5 µg/mL (≈ 30.6 µM) | 50 µg/mL (≈ 122 µM) | –
30 | COc1ccc2c(COc3cccc(I)c3)cc(=O)oc2c1 | – | 50 µg/mL (≈ 122 µM) | 25 µg/mL (≈ 61.2 µM) | 12.5 µg/mL (≈ 30.6 µM) | 50 µg/mL (≈ 122 µM) | –
31 | O=c1cc(COc2cccc(I)c2)c2c(ccc3ccccc32)o1 | – | 25 µg/mL (≈ 58.4 µM) | 25 µg/mL (≈ 58.4 µM) | 12.5 µg/mL (≈ 29.2 µM) | 50 µg/mL (≈ 117 µM) | –
32 | O=c1cc(COc2cccc(I)c2)c2ccc3ccccc3c2o1 | – | 25 µg/mL (≈ 58.4 µM) | 25 µg/mL (≈ 58.4 µM) | 12.5 µg/mL (≈ 29.2 µM) | 50 µg/mL (≈ 117 µM) | –
33 | O=c1cc(COc2cccc(I)c2)c2cc(Cl)ccc2o1 | – | 6.25 µg/mL (≈ 15.1 µM) | 12.5 µg/mL (≈ 30.3 µM) | 6.25 µg/mL (≈ 15.1 µM) | 6.25 µg/mL (≈ 15.1 µM) | –
34 | O=c1cc(COc2cccc(I)c2)c2ccc(Cl)cc2o1 | – | 6.25 µg/mL (≈ 15.1 µM) | 12.5 µg/mL (≈ 30.3 µM) | 6.25 µg/mL (≈ 15.1 µM) | 6.25 µg/mL (≈ 15.1 µM) | –
35 | O=C(Cc1cc(=O)oc2cc(O)ccc12)N/N=C/c1cccc([N+](=O)[O-])c1 | – | – | – | – | – | 6.25 µg/mL (≈ 17 µM)
36 | NC(=O)c1cnccn1 [PYRAZINAMIDE] | – | 3.12 µg/mL (≈ 25.4 µM) | 3.12 µg/mL (≈ 25.4 µM) | – | – | –
37 | CN[C@@H]1[C@H](O[C@H]2[C@H](O[C@H]3[C@H](O)[C@@H](O)[C@H](N=C(N)N)[C@@H](O)[C@@H]3N=C(N)N)O[C@@H](C)[C@]2(O)C=O)O[C@@H](CO)[C@H](O)[C@H]1O [STREPTOMYCIN] | – | 6.25 µg/mL (≈ 10.7 µM) | 6.25 µg/mL (≈ 10.7 µM) | – | – | –
